pIC50, pKi: −log10 of the molar value. Values belong to the compound of their own block, whether it stands above or below them.
Columns and labels:
[1] = target: Somatostatin receptor type 4 (Homo sapiens, UniProt P31391); assay: Displacement of [125I]iodotyrosyl from human SST4 receptor expressed in CHO cells; assay type: cell-based
Outline: (§1)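 Membranes from CHO cells stably expressing cloned human sst1–5 were used at 2 µg protein/well (sst1), 0.2 (sst2) or 0.7 (sst3, sst4, sst5). After GF/B filtration, bound label was counted. Nonspecific binding used 1 µM SST28; Ki came from single-site fits with known Kd; tested once in duplicate.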

[2] = target: Somatostatin receptor type 5 (Homo sapiens, UniProt P35346); assay: Displacement of [125I]iodotyrosyl from human SST5 receptor expressed in CHO cells; assay type: cell-based; outline: as §1
[3] = target: Somatostatin receptor type 1 (Homo sapiens, UniProt P30872); assay: Displacement of [125I]iodotyrosyl from human SST1 receptor expressed in CHO cells; assay type: cell-based; outline: as §1
[4] = target: Somatostatin receptor type 2 (Homo sapiens, UniProt P30874); assay: Displacement of [125I]iodotyrosyl from human SST2 receptor expressed in CHO cells; assay type: cell-based; outline: as §1
[5] = target: Somatostatin receptor type 3 (Homo sapiens, UniProt P32745); assay: Displacement of [125I]iodotyrosyl from human SST3 receptor expressed in CHO cells; assay type: cell-based; outline: as §1
[6] = target: T1, Melanin-concentrating hormone receptor 1 (Homo sapiens, UniProt Q99705); assay: Displacement of [I125I]MCH from human MCH1 receptor expressed in CHO cells by scintillation counting; assay type: cell-based
Outline: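 SPA competition on membranes of CHO cells stably expressing human MCH1, premixed with WGA-PVT beads (0.25 mg/well). Test compound was added at increasing concentrations with [125I]-MCH in HEPES pH 7.4 buffer containing CaCl2, MgCl2 and 0.2% BSA, incubated 2 h at room temperature, then scintillation-counted. Phe-(D)Tyr-MCH served as reference ligand; IC50 came from sigmoidal dose-response fits.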

[7] = target: T1, Melanin-concentrating hormone receptor 1; assay: Displacement of [I125I]MCH from human MCH1 receptor expressed in CHO cells (empty) by scintillation counting; conditions: 3 uM

T1 sequence (Q99705 whole entry): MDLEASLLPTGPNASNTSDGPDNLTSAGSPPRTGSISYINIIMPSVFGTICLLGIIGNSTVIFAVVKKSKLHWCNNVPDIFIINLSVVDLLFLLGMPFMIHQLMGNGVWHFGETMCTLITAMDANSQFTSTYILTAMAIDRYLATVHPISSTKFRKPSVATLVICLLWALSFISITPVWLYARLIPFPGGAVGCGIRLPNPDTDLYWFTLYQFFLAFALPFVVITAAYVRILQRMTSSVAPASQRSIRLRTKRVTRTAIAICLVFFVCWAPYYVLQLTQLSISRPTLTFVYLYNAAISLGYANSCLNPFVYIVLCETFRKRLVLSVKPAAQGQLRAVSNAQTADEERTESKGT
Sequence of Somatostatin receptor type 1 (P30872 whole entry): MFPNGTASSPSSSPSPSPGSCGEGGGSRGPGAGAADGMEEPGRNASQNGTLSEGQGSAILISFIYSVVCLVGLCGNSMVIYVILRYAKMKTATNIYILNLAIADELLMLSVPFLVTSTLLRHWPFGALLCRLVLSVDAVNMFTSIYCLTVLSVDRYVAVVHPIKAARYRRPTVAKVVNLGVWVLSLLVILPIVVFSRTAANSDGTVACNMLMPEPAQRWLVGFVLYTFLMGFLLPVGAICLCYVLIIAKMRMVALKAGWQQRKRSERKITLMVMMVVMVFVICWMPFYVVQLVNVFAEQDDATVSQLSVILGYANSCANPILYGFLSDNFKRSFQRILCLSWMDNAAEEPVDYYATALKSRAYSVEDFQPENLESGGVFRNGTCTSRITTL
Sequence of Somatostatin receptor type 2 (P30874 whole entry): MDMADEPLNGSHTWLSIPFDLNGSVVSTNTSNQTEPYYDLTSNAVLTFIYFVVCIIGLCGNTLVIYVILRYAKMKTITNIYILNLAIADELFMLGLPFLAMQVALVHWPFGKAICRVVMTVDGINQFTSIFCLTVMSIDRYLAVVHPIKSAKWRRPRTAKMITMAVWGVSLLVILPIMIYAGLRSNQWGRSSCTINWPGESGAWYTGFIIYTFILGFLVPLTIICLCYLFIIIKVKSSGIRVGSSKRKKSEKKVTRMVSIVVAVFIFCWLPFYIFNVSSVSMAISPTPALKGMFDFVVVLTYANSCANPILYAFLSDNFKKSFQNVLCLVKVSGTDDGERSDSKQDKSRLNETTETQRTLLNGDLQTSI
Sequence of Somatostatin receptor type 5 (P35346 whole entry): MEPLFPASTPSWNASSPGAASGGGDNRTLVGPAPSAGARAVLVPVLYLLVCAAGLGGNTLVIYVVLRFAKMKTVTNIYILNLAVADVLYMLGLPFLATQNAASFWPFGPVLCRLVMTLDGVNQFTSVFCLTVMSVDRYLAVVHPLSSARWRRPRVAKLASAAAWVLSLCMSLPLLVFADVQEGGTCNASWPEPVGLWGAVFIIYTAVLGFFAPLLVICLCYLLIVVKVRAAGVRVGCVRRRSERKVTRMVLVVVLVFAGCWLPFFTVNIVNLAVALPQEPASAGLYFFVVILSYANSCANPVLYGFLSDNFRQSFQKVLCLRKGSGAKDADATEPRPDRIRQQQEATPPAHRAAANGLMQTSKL
Sequence of Somatostatin receptor type 3 (P32745 whole entry): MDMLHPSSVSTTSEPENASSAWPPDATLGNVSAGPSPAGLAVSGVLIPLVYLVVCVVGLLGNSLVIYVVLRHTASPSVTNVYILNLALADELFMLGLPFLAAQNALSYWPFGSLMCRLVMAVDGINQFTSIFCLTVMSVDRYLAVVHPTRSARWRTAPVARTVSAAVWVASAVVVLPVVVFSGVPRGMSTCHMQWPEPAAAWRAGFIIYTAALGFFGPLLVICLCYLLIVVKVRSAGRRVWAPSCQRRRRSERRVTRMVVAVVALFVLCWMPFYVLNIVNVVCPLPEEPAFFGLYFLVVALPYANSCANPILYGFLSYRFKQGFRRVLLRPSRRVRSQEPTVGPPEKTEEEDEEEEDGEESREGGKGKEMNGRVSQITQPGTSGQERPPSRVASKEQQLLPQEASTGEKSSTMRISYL
Sequence of Somatostatin receptor type 4 (P31391 whole entry): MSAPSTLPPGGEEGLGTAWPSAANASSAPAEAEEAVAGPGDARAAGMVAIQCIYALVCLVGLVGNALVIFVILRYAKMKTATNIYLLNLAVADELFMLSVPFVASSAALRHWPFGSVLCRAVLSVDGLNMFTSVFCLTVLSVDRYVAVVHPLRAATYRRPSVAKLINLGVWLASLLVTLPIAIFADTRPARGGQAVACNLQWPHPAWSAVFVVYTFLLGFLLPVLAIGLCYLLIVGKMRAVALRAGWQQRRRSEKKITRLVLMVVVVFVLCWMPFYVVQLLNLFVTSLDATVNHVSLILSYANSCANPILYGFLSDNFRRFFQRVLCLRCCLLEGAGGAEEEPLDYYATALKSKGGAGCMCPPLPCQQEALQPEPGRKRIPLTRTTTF

pIC50 [1]: 6.74
Structure (SMILES): CS[C@@H]1O[C@H](COCc2ccccc2)[C@@H](O)[C@@H](OCc2ccc3ccccc3c2)[C@H]1NC(=O)CCN=C(N)N

pIC50 [2]: 6.80
Structure (SMILES): COC[C@H]1OC(OCCc2ccccc2)[C@H](NC(=O)CCN)C(OCc2ccc3ccccc3c2)[C@@H]1O (some centres undefined)

pIC50 [3]: 5.02
pIC50 [4]: 6.01
pIC50 [5]: 5.20
pIC50 [1]: 6.37
pIC50 [2]: 5.22
Structure (SMILES): CS[C@@H]1O[C@H](COCc2ccc(Cl)cc2)[C@@H](O)[C@@H](OCc2ccc3ccccc3c2)[C@H]1NC(=O)CCN

pIC50 [3]: < 5.00
pIC50 [4]: < 5.00
pIC50 [5]: 6.30
pIC50 [1]: < 5.00
pIC50 [2]: 7.15
Structure (SMILES): COC[C@H]1O[C@H](OCc2ccc3ccccc3c2)[C@H](NC(=O)CCCN)[C@H](OCc2ccc(Cl)cc2)[C@@H]1O

pKi [6]: 5.20
Structure (SMILES): COC[C@H]1OC(OCc2ccc3ccccc3c2)[C@H](NC(=O)CCN=C(N)N)[C@@H](OCc2ccc3ccccc3c2)[C@@H]1O (some centres undefined)

pIC50 [3]: 5.55
pIC50 [4]: 6.19
pIC50 [5]: 6.42
pIC50 [1]: 5.40
pIC50 [2]: 7.70
Structure (SMILES): COC[C@H]1O[C@@H](OCc2ccc3ccccc3c2)[C@H](NC(=O)CCN)[C@@H](OCc2ccc3ccccc3c2)[C@@H]1O

pKi [6]: 5.29
Structure (SMILES): COC[C@H]1OC(OCc2ccc3ccccc3c2)[C@H](NC(=O)CCCN=C(N)N)[C@@H](OCc2ccc3ccccc3c2)[C@@H]1O (some centres undefined)

pKi [6]: 5.18
Structure (SMILES): COC[C@H]1OC(OCc2ccc3ccccc3c2)[C@H](NC(=O)CN=C(N)N)[C@@H](OCc2ccc(Cl)cc2)[C@@H]1O (some centres undefined)

IC50 [7]: > 3 µM
Structure (SMILES): COC[C@H]1O[C@@H](OCc2ccc(Cl)cc2)[C@H](NC(=O)CCCN=C(N)N)[C@@H](OCc2ccc3ccccc3c2)[C@@H]1O

pIC50 [3]: < 5.00
pIC50 [4]: 5.21
pIC50 [5]: 5.08
pIC50 [1]: < 5.00
pIC50 [2]: 6.70
Structure (SMILES): COC[C@H]1O[C@H](OCCc2ccccc2)[C@H](NC(=O)CCCN)[C@H](OCc2ccc3ccccc3c2)[C@@H]1O

pIC50 [3]: < 5.00
pIC50 [4]: < 5.00
pIC50 [1]: < 5.00
pIC50 [2]: 7.30
Structure (SMILES): COC[C@H]1O[C@@H](OCc2ccc3ccccc3c2)[C@H](NC(=O)CCCN)[C@@H](OCc2ccc(Cl)cc2)[C@@H]1O

pIC50 [6]: 6.27
Structure (SMILES): COC[C@H]1O[C@H](OCCc2ccccc2)[C@H](NC(=O)CCCN=C(N)N)[C@@H](OCc2ccc(Cl)cc2)[C@@H]1O

pIC50 [3]: < 5.00
pIC50 [4]: 5.48
pIC50 [5]: 5.88
pIC50 [1]: < 5.00
pIC50 [2]: 6.74
Structure (SMILES): COC[C@H]1O[C@@H](OCCc2ccccc2)[C@H](NC(=O)CCCN)[C@@H](OCc2ccc3ccccc3c2)[C@@H]1O

pIC50 [6]: 5.94
Structure (SMILES): COC[C@H]1O[C@H](OCc2ccc3ccccc3c2)[C@H](NC(=O)CCCN=C(N)N)[C@@H](OCc2ccc3ccccc3c2)[C@@H]1O

pIC50 [1]: 6.14
Structure (SMILES): CS[C@@H]1O[C@H](COCc2ccc(Cl)cc2)[C@@H](O)[C@@H](OCc2ccc3ccccc3c2)[C@H]1NC(=O)CCCN=C(N)N

pIC50 [1]: 6.18
Structure (SMILES): CS[C@@H]1O[C@H](COCc2ccccc2)[C@@H](O)[C@@H](OCc2ccc3ccccc3c2)[C@H]1NC(=O)CCN

pIC50 [6]: 6.35
Structure (SMILES): COC[C@H]1O[C@H](OCc2ccc(Cl)cc2)[C@H](NC(=O)CCCN=C(N)N)[C@@H](OCc2ccc3ccccc3c2)[C@@H]1O

pKi [6]: 5.46
Structure (SMILES): COC[C@H]1OC(OCCc2ccccc2)[C@H](NC(=O)CCCN=C(N)N)[C@@H](OCc2ccc(Cl)cc2)[C@@H]1O (some centres undefined)

pKi [6]: 5.74
Structure (SMILES): COC[C@H]1OC(OCc2ccc3ccccc3c2)[C@H](NC(=O)CCCN=C(N)N)[C@@H](OCc2ccc(Cl)cc2)[C@@H]1O (some centres undefined)

pIC50 [1]: 6.36
Structure (SMILES): CS[C@@H]1O[C@H](COCc2ccc3ccccc3c2)[C@@H](O)[C@@H](OCc2ccc3ccccc3c2)[C@H]1NC(=O)CCN

pIC50 [6]: 6.92
Structure (SMILES): COC[C@H]1O[C@H](OCc2ccc(Cl)cc2)[C@H](NC(=O)CCCN=C(N)N)[C@@H](OCc2ccc(Cl)cc2)[C@@H]1O

pIC50 [6]: 5.78
Structure (SMILES): COC[C@H]1O[C@@H](OCc2ccc(Cl)cc2)[C@H](NC(=O)CCCN=C(N)N)[C@@H](OCc2ccc(Cl)cc2)[C@@H]1O

pIC50 [6]: 5.76
Structure (SMILES): COC[C@H]1O[C@@H](OCc2ccc3ccccc3c2)[C@H](NC(=O)CCCN=C(N)N)[C@@H](OCc2ccc(Cl)cc2)[C@@H]1O

pKi [6]: 5.92
Structure (SMILES): COC[C@H]1OC(OCc2ccc(Cl)cc2)[C@H](NC(=O)CCCN=C(N)N)[C@@H](OCc2ccc(Cl)cc2)[C@@H]1O (some centres undefined)

pIC50 [6]: 6.04
Structure (SMILES): COC[C@H]1O[C@H](OCc2ccc3ccccc3c2)[C@H](NC(=O)CCCN=C(N)N)[C@@H](OCc2ccc(Cl)cc2)[C@@H]1O

pKi [6]: 5.59
Structure (SMILES): COC[C@H]1OC(OCc2ccc(Cl)cc2)[C@H](NC(=O)CCCN=C(N)N)[C@@H](OCc2ccc3ccccc3c2)[C@@H]1O (some centres undefined)

Reference: ChEMBL document CHEMBL1250479, “Biological diversity from a structurally diverse library: systematically scanning conformational space using a pyranose scaffold” (J Med Chem, 2010)
